Experimental data pooled from the literature.
Compare with care: the assays were run in different laboratories.

| Structure (SMILES) | tested on | test | test system | conditions | measurement | result |
| --- | --- | --- | --- | --- | --- | --- |
| Cl.N[C@@H]1CCN(c2cc(C(=O)NCC(=O)O)ccc2NC(=O)c2cc(Br)c(Br)[nH]2)C1 | Klebsiella aerogenes | microbial growth, broth dilution | ATCC13408 |  | MIC | > 32 µg/mL |
| C=CC(=O)c1cccnc1Nc1cc(C(F)(F)F)ccc1OC | U-87 MG | cell growth or viability, SRB |  | 48 h | GI50 | 7.72 µM |
| Cc1[nH]c(C(=O)Nc2ccc(C(=O)NCC(=O)O)cc2N2CCN(C(=O)OC(C)(C)C)CC2)c(Cl)c1Cl | Klebsiella aerogenes | microbial growth, broth dilution | ATCC13408 |  | MIC | > 32 µg/mL |
| C=CC(=O)NC1CCN(c2ncc3ncnc(Nc4ccc(Oc5ccc6c(c5)ncn6C)c(C)c4)c3n2)CC1 | EKVX | cell growth or viability |  |  | EC50 | 0.0025 µM |
| O=C(O)c1cccnc1Nc1cccc(C(F)(F)F)c1 | U-87 MG | cell growth or viability, SRB |  | 48 h | GI50 | > 30 µM |
| Cc1[nH]c(C(=O)Nc2ccc(C(=O)NCC(=O)O)cc2N2CC[C@@H](N)C2)c(Cl)c1Cl.Cl | Klebsiella aerogenes | microbial growth, broth dilution | ATCC13408 |  | MIC | > 32 µg/mL |
| Cc1cc(C)c(C#N)c(SCC(=O)c2ccccc2C)n1 | Leishmania infantum | parasite growth | mouse Macrophage | intracellular, amastigote | EC50 | 7.38 µM |
| C=CC(=O)c1cccnc1Nc1cc(C(F)(F)F)ccc1OCc1ccccc1 | U-87 MG | cell growth or viability, SRB |  | 48 h | GI50 | 9.65 µM |
| COc1cccc(C(=O)COc2nc(C)cc(C)c2C#N)c1 | Leishmania infantum | parasite growth | mouse Macrophage | intracellular, amastigote | EC50 | > 64 µM |
| O=C(O)c1cn(C2CC2)c2cc(N3CCNCC3)c(F)cc2c1=O | Klebsiella aerogenes | microbial growth | ATCC35029 |  | MIC | 2 µM |
| Cc1cc(C)c(C#N)c(OCC(=O)c2ccccc2)n1 | Leishmania infantum | parasite growth | mouse Macrophage | intracellular, amastigote | EC50 | > 64 µM |
| CC(=NNC(=O)COc1ccc2c(C)c(Cc3ccccc3)c(=O)oc2c1C)c1ccc(Br)cc1 | HCT-116 | cell growth or viability, MTT |  | 0.2 µg/mL | viability | 66% |
